Laboratory results as given in ChEMBL document CHEMBL1156708, “Enamines as novel antibacterials and their structure-activity relationships” (2008).
≈ marks a conversion by molar mass, not a printed value.

Assays:
Format in all cases: functional
Bacillus subtilis = experiment: Antibacterial activity against Bacillus subtilis ATCC 6633 after 24 hrs by MTT assay; conditions: ATCC 6633, 24 h
Procedure, shortened: (§1)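 Broth microdilution MIC in MH medium; compounds from 50 mg/mL DMSO stock serially diluted in medium in microtitration plates. Inoculum about 10⁵ cfu/mL; incubated at 37 °C for 24 h. MIC read visually, then PBS containing 2 mg MTT/mL added per well; after 12 h further incubation at room temperature, OD read at 550 nm.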

Escherichia coli = experiment: Antibacterial activity against Escherichia coli ATCC 35218 after 24 hrs by MTT assay; conditions: ATCC 35218, 24 h; procedure, shortened: as §1
Pseudomonas fluorescens = experiment: Antibacterial activity against Pseudomonas fluorescens ATCC 13525 after 24 hrs by MTT assay; conditions: ATCC 13525, 24 h; procedure, shortened: as §1
Staphylococcus aureus = experiment: Antibacterial activity against Staphylococcus aureus ATCC 6538 after 24 hrs by MTT assay; conditions: ATCC 6538, 24 h; procedure, shortened: as §1
Aspergillus niger = experiment: Antifungal activity against Aspergillus niger ATCC 16404 after 48 hrs by MTT assay; conditions: ATCC 16404, 48 h
Procedure, shortened: (§2)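 MIC determined by serial dilution in RPMI-1640 medium in microtitration plates, compounds from 50 mg/mL DMSO stock. Fungal suspension about 10⁵ cfu/mL, incubated at 37 °C for 48 h. Visual MIC reading followed by addition of PBS with 2 mg MTT/mL; OD at 550 nm measured after 12 h at room temperature.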

Candida albicans = experiment: Antifungal activity against Candida albicans ATCC 10231 after 48 hrs by MTT assay; conditions: ATCC 10231, 48 h; procedure, shortened: as §2
Trichophyton rubrum = experiment: Antifungal activity against Trichophyton rubrum ATCC 10218 after 48 hrs by MTT assay; conditions: ATCC 10218, 48 h; procedure, shortened: as §2

Compound | MIC (Bacillus subtilis) [µg/mL] | MIC (Escherichia coli) [µg/mL] | MIC (Pseudomonas fluorescens) [µg/mL] | MIC (Staphylococcus aureus) [µg/mL] | MIC (Aspergillus niger) [µg/mL] | MIC (Candida albicans) [µg/mL] | MIC (Trichophyton rubrum) [µg/mL]
CCOC(=O)/C(=C\Nc1cc(Br)c(O)c(Br)c1)c1ccc(Cl)cc1 | > 50 | > 50 | > 50 | 33.5 (≈ 70.4 µM) | > 50 | > 50 | > 50
CCOC(=O)/C(=C/Nc1cc(Br)c(O)c(Br)c1)c1ccc(Cl)cc1 | > 50 | > 50 | 3.7 (≈ 7.78 µM) | 1 (≈ 2.1 µM) | > 50 | > 50 | > 50
CCOC(=O)/C(=C/Nc1ccc(Br)cc1Br)c1ccc(Cl)cc1 | > 50 | > 50 | 4.5 (≈ 9.79 µM) | 8.2 (≈ 17.8 µM) | > 50 | > 50 | > 50
CCOC(=O)/C(=C/N1CCCc2ccccc21)c1ccc(Cl)cc1 | > 50 | > 50 | 38.5 (≈ 113 µM) | > 50 | > 50 | > 50 | > 50
CCOC(=O)/C(=C/N1CCCc2ccccc21)c1ccc(OC)cc1 | > 50 | > 50 | 41.5 (≈ 123 µM) | > 50 | > 50 | > 50 | > 50
CCOC(=O)/C(=C\Nc1ccc(F)cc1F)c1ccc(Cl)cc1 | > 50 | 47.3 (≈ 140 µM) | > 50 | > 50 | > 50 | > 50 | > 50
CCOC(=O)/C(=C/Nc1ccc(F)cc1F)c1ccc(Cl)cc1 | > 50 | 48 (≈ 142 µM) | > 50 | 40.9 (≈ 121 µM) | > 50 | > 50 | > 50
CCOC(=O)/C(=C\Nc1ccc(O)cc1)c1ccc(Cl)cc1 | > 50 | 38.9 (≈ 122 µM) | 13.1 (≈ 41.2 µM) | 44.9 (≈ 141 µM) | > 50 | > 50 | > 50
CCOC(=O)/C(=C\Nc1ccc(Cl)cc1Cl)c1ccc(Cl)cc1 | > 50 | > 50 | > 50 | > 50 | > 50 | > 50 | > 50
CCOC(=O)/C(=C\Nc1ccccc1F)c1ccc(Cl)cc1 | 46.6 (≈ 146 µM) | > 50 | 46 (≈ 144 µM) | > 50 | > 50 | > 50 | > 50
CCOC(=O)/C(=C/Nc1cc(Br)c(OC)c(Br)c1)c1ccc(Cl)cc1 | > 50 | > 50 | 6.1 (≈ 12.5 µM) | 2.2 (≈ 4.49 µM) | > 50 | > 50 | > 50
CCOC(=O)/C(=C\Nc1ccc(Br)cc1Br)c1ccc(Cl)cc1 | > 50 | > 50 | 23.8 (≈ 51.8 µM) | 32.1 (≈ 69.8 µM) | > 50 | > 50 | > 50
NC[C@H]1O[C@H](O[C@H]2[C@H](O)[C@@H](O[C@H]3O[C@H](CO)[C@@H](O)[C@H](N)[C@H]3O)[C@H](N)C[C@@H]2N)[C@H](O)[C@@H](O)[C@@H]1O [KANAMYCIN] | 0.39 (≈ 0.805 µM) | 3.9 (≈ 8.05 µM) | 3.9 (≈ 8.05 µM) | 1 (≈ 2.06 µM) | – | – | –
CC(=O)N1CCN(c2ccc(OCC3COC(Cn4ccnc4)(c4ccc(Cl)cc4Cl)O3)cc2)CC1 (stereo not drawn) [KETOCONAZOLE] | – | – | – | – | 7.8 (≈ 14.7 µM) | 3.9 (≈ 7.34 µM) | 3.9 (≈ 7.34 µM)
CC1(C)S[C@@H]2[C@H](NC(=O)Cc3ccccc3)C(=O)N2[C@H]1C(=O)O [PENICILLIN G] | 0.78 (≈ 2.33 µM) | – | – | 2 (≈ 5.98 µM) | – | – | –
